Series [1] relates to Human alphaherpesvirus 1. The experiment in a line: Antiviral activity against HSV1 CL101 infected in African green monkey Vero cells assessed as plaque forming unit at 400 uM after 40 hrs relative to control. The series is classed as functional. The note with it: Human alphaherpesvirus 1, CL101, Vero. The essentials: (§1)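 After 1 h adsorption at 37 °C, the inoculum was removed and cells washed with PBS. Compound was added in serum-supplemented medium and cultures incubated 40 h at 37 °C. Virus was released by one freeze–thaw and titrated by plaque assay on Vero cells. Percent inhibition was pfu relative to drug-free cultures.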

Series [2] relates to Human alphaherpesvirus 1. In words: Antiviral activity against HSV1 CL101 infected in African green monkey Vero cells assessed as plaque forming unit at 1 uM after 40 hrs relative to control. The series is classed as functional, organism-based. The method in brief:
as §1

A short description of series [3]: (§2) Cytotoxicity against African green monkey Vero cells at 400 uM after 3 days by haemocytometry. The series is classed as cell-based. To be noted: chlorocebus sabaeus, Vero cells; read-out: INH. The method in brief: (§3)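 Uninfected Vero cells were seeded at 0.1 confluency in Dulbecco's medium with 10% fetal calf serum and incubated 1 day at 37 °C in 5% CO2. Compound was then added in growth medium. Duplicate flasks were harvested at once and then daily for 3 days by trypsin (0.125%)/EDTA (0.02%) for 15 min at 37 °C, dispersed, and stained with trypan blue. Cells were counted by haemocytometer.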

Series [4] concerns Vero. The experiment in a line: Cytotoxicity against African green monkey Vero cells at 1 uM after 3 days by haemocytometry. The class given is cell-based. To be noted: chlorocebus sabaeus, 72 h. The method in brief: as §3
In series [5] the test system is CCRF S-180. The experiment in a line: Cytotoxicity against mouse S180 cells at 400 uM after 18 to 42 hrs relative to control. The series is classed as functional. The essentials:
(§4)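 Mouse sarcoma 180 suspension cultures in Fischer's medium with 10% horse serum, 37 °C, humidified 5% CO2 (generation time ~18 h). Compound was added to exponential-phase cells at ~2 × 10⁴ cells/mL. Increase in cell number was measured after 18 and 42 h. Percent inhibition was calculated relative to drug-free control.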

Series [6] relates to CCRF S-180. The experiment in a line: Cytotoxicity against mouse S180 cells at 1 uM after 18 to 42 hrs relative to control. The series is classed as functional. The method in brief:
as §4

Series [7] has as its system Human alphaherpesvirus 1. In words: Antiviral activity against HSV1 CL101 infected in African green monkey Vero cells assessed as plaque forming unit at 50 uM after 40 hrs relative to control. The series is classed as functional. The note with it: Human alphaherpesvirus 1, CL101, Vero. The method in brief: as §1
Series [8] is described as follows: (§5) Cytotoxicity against African green monkey Vero cells at 50 uM after 3 days by haemocytometry. The class given is cell-based. The note with it: chlorocebus sabaeus, Vero cells; read-out: INH. The method in brief:
as §3

Series [9] relates to CCRF S-180. The experiment in a line: Cytotoxicity against mouse S180 cells at 50 uM after 18 to 42 hrs relative to control. The class given is functional. The method in brief: as §4
Series [10] is described as follows: Cytotoxicity against African green monkey Vero cells at 0.1 uM after 3 days by haemocytometry. The series is classed as cell-based. To be noted: chlorocebus sabaeus, read-out: INH. The essentials: as §3
Series [11] deals with Vero. In words: Cytotoxicity against African green monkey Vero cells at 0.01 uM after 3 days by haemocytometry. The class given is cell-based. To be noted: chlorocebus sabaeus, 72 h. The method in brief:
as §3

Series [12] has as its system CCRF S-180. In words: Cytotoxicity against mouse S180 cells at 0.1 uM after 18 to 42 hrs relative to control. The series is classed as functional. The essentials:
as §4

For series [13], the system named is CCRF S-180. In words: Cytotoxicity against mouse S180 cells at 0.01 after 18 to 42 hrs relative to control. The class given is functional. The method in brief: as §4
In series [14] the test system is Human alphaherpesvirus 1. The experiment in a line: Antiviral activity against HSV1 CL101 infected in African green monkey Vero cells assessed as plaque forming unit at 200 uM after 40 hrs relative to control. The class given is functional. To be noted: Human alphaherpesvirus 1, CL101, Vero. The essentials: as §1
Series [15] relates to Vero. In words: Cytotoxicity against African green monkey Vero cells at 200 uM after 3 days by haemocytometry. The note with it: chlorocebus sabaeus, 72 h. The series is classed as cell-based.
Series [16] relates to CCRF S-180. The experiment in a line: Cytotoxicity against mouse S180 cells at 200 uM after 18 to 42 hrs relative to control. The series is classed as functional, cell-based. The essentials: as §4
Series [17] deals with Vero. Described as §5. The series is classed as cell-based. The note with it: chlorocebus sabaeus, vero, 72 h, 50 µM. The essentials:
as §3

The test system of series [18] is Vero. In words: Cytotoxicity against African green monkey Vero cells at 800 uM after 3 days by haemocytometry. The class given is cell-based. The note with it: chlorocebus sabaeus, 72 h. The essentials: as §3
The test system of series [19] is Vero. Described as §2. The series is classed as cell-based. To be noted: chlorocebus sabaeus, vero, 72 h, 400 µM. The method in brief: as §3
The test system of series [20] is Vero. The experiment in a line: Cytotoxicity against African green monkey Vero cells at 1600 uM after 3 days by haemocytometry. The class given is cell-based. To be noted: chlorocebus sabaeus, 72 h. The method in brief: as §3
The subject of series [21] is CCRF S-180. The experiment in a line: Cytotoxicity against mouse S180 cells at 1600 uM after 18 to 42 hrs relative to control. The series is classed as functional, cell-based. The essentials:
as §4

Each structure is given as a SMILES string. Calls of active or inactive are those of the source. The rule behind the calls is not given here.

By inhibition is commonly meant the percentage by which the read-out fell short of the control. Regarding `NC[C@H]1O[C@@H](n2cc(F)c(=O)[nH]c2=O)C[C@@H]1O`, the inhibition at 400 µM in series [1] amounted to 85.6%; in series [5], 100%. Also, in series [2], the inhibition result is “inactive”. For the same compound, the cytotoxicity at 72 h, 400 µM in [3] stood at 100%. Moreover, the Activity entry in series [4] is “Non-toxic”. Further, in [6], the inhibition at 1 µM was found to be 100%.

On to `O=c1[nH]c(=O)n([C@H]2C[C@H](O)[C@@H](CO)O2)cc1I` [IDOXURIDINE], for which the inhibition at 50 µM amounted to 99.5% in series [7] and 100% in series [9]. Also, in [8], the cytotoxicity at 72 h, 50 µM worked out at 100%.

On to `[N-]=[N+]=NC[C@H]1O[C@@H](n2cc(F)c(O)nc2=O)C[C@@H]1O`, for which the inhibition at 400 µM in series [1] came out at 5%; in series [5] it was 100%. The cytotoxicity at 72 h, 400 µM in series [3] turned out to be 100%.

As to `O=c1[nH]c(=O)n([C@H]2C[C@H](O)[C@@H](CO)O2)cc1F` [FLOXURIDINE], the inhibition at 400 µM in series [1] was 84.3%; in series [5] it was 100%. In addition, in series [3], the cytotoxicity at 72 h, 400 µM was 100%. In addition, in series [10], the cytotoxicity at 72 h, 0.1 µM was 100%. Moreover, in series [11], the Activity entry is “Non-toxic”. For the same compound, the inhibition at 0.1 µM in series [12] was found to be 100%. Moreover, the “inhibition (INH)” value in series [13] stood at 100%.

`NC[C@H]1O[C@@H](n2cc(Br)c(O)nc2=O)C[C@@H]1O`: the inhibition at 200 µM in series [14] came out at 86.2%. Besides, in series [15], the Activity result is “Non-toxic”. The inhibition result in series [16] was “inactive”.

As for `Nc1nc(=O)n([C@H]2C[C@H](O)[C@@H](CO)O2)cc1I` [IBACITABINE], in [7], the inhibition at 50 µM was 99.5%. Besides, the Activity result in series [17] and in series [18] was “Non-toxic” each time.

On to `NC[C@H]1O[C@@H](n2cc(I)c(N)nc2=O)C[C@@H]1O`, for which the inhibition at 400 µM in [1] was found to be 92.8%. In addition, the Activity entry in series [19] and in series [20] was “Non-toxic” each time. Also, the inhibition result in [5] and in series [21] was “inactive” in each case.

`[N-]=[N+]=NC[C@H]1O[C@@H](n2cc(I)c(N)nc2=O)C[C@@H]1O`: in series [14], the inhibition at 200 µM is 37.5%. In addition, the Activity result in series [15] was “Non-toxic”. For the same compound, in series [16], the inhibition entry is “inactive”.

For the compound `NC[C@H]1O[C@@H](n2cc(Cl)c(O)nc2=O)C[C@@H]1O`, the inhibition at 400 µM in series [1] was determined as 74.3%. Besides, the Activity entry in [19] was “Non-toxic”. For the same compound, the inhibition result in series [5] is “inactive”.

The record behind these values is ChEMBL document CHEMBL3243955, “A novel synthesis and biological activity of several 5-halo-5'-amino analogues of deoxyribopyrimidine nucleosides” (J Med Chem, 1978).
